Active and inactive are the calls of the source.
Tests used:
A-375 [1] = assay: Induction of cell cycle arrest in human A375 cells assessed as accumulation at S phase at 1 uM after 24 hrs by propidium iodide staining based flow cytometric analysis (reference value: 37.33%); assay type: functional
MCF7 = assay: Antiproliferative activity against human MCF7 cells assessed as growth inhibition at 10 uM after 72 hrs by MTT assay relative to control; assay type: functional; conditions: read-out: GI
Procedure, shortened: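 Single-concentration MTT screen on MCF-7 and A549 cells grown in DMEM + 10% FBS. Cells at 3000–6000/well, cultured overnight, then given compound in buffer with 1% DMSO for 72 h. MTT (0.5 mg/mL) added for 4 h, formazan dissolved in DMSO, A570 read. Percent inhibition reported as the average ± S.D. of three independent measurements.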

A-375 [2] = assay: Induction of apoptosis in human A375 cells assessed as late apoptotic cells at 2.5 uM after 36 hrs by annexinV-FITC/propidium iodide staining based flow cytometric analysis (reference value: 1.02%); assay type: functional
A549 = assay: Antiproliferative activity against human A549 cells assessed as growth inhibition after 72 hrs by MTT assay; assay type: functional, cell-based; conditions: Homo sapiens, A549, 72 h; read-out: IC50
Procedure, shortened: (§1)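 MTT viability assay. Cancer lines seeded at 3000–6000 cells/well and L02 at 7000 cells/well, cultured overnight, then exposed to a full dose range for 72 h. MTT (0.5 mg/mL) added for 4 h, supernatant removed, formazan dissolved in DMSO, absorbance read at 570 nm. IC50 taken as the mean of three independent experiments. Cells grown in DMEM + 10% FBS, 37 °C, 5% CO2.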

A-375 [3] = assay: Induction of apoptosis in human A375 cells assessed as necrotic cells at 5 uM after 36 hrs by annexinV-FITC/propidium iodide staining based flow cytometric analysis (reference value: 1.63%); assay type: functional
A-375 [4] = assay: Induction of mitochondrial membrane depolarization in human A375 cells at 2 to 10 uM after 4 hrs by JC-1 staining based confocal microscopic analysis; assay type: functional, cell-based; conditions: dose 2-10 µM
Procedure, shortened: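 Mitochondrial membrane potential. A375 cells seeded at 4 × 10^4 cells/mL, grown overnight, then treated at 2, 5 or 10 µM at 37 °C for 4 h. Stained with JC-1 in fresh medium for 15 min at 37 °C, washed three times with cool PBS and imaged by laser scanning confocal microscopy (red J-aggregate vs green monomer).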

A-375 [5] = assay: Induction of apoptosis in human A375 cells assessed as necrotic cells at 5 uM after 24 hrs by annexinV-FITC/propidium iodide staining based flow cytometric analysis (reference value: 0.56%); assay type: functional
A-375 [6] = assay: Induction of apoptosis in human A375 cells assessed as early apoptotic cells at 2.5 uM after 36 hrs by annexinV-FITC/propidium iodide staining based flow cytometric analysis (reference value: 3.2%); assay type: functional
A-375 [7] = assay: Induction of cell cycle arrest in human A375 cells assessed as accumulation at S phase at 5 uM after 24 hrs by propidium iodide staining based flow cytometric analysis (reference value: 37.33%); assay type: functional
A-375 [8] = assay: Induction of cell cycle arrest in human A375 cells assessed as accumulation at S phase at 2.5 uM after 24 hrs by propidium iodide staining based flow cytometric analysis (reference value: 37.33%); assay type: functional
Homo sapiens = species on record: Homo sapiens; assay: Inhibition of PDK (unknown origin) using RYHGHSMSDP as substrate at 1 uM after 30 mins by Kinase-Glo luminescent assay
A-375 [9] = assay: Induction of apoptosis in human A375 cells assessed as necrotic cells at 5 uM after 12 hrs by annexinV-FITC/propidium iodide staining based flow cytometric analysis (reference value: 0.56%); assay type: functional
A-375 [10] = assay: Induction of apoptosis in human A375 cells assessed as early apoptotic cells at 5 uM after 24 hrs by annexinV-FITC/propidium iodide staining based flow cytometric analysis (reference value: 0.87%); assay type: functional
A-375 [11] = assay: Induction of apoptosis in human A375 cells assessed as viable cells at 5 uM after 12 hrs by annexinV-FITC/propidium iodide staining based flow cytometric analysis (reference value: 97.94%); assay type: functional; conditions: read-out: Activity
A-375 [12] = assay: Antitumour activity against human A375 cells xenografted with mouse assessed as tumour growth inhibition at 5 mg/kg, im administered once per three days for 21 days; assay type: functional, organism-based; conditions: time 21.0 day
Procedure, shortened: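 Xenograft model. A375 cells harvested at 80% confluence with trypsin/EDTA, resuspended in serum-free DMEM and injected subcutaneously into the right flank of mice. Once tumours were visible (about 7 days), mice were randomised to vehicle or 5 mg/kg groups, n = 4, dosed by intramuscular injection once every three days. Tumour growth and body weight followed; tumours harvested and weighed at 21 days.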

A-375 [13] = assay: Induction of cell cycle arrest in human A375 cells assessed as accumulation at G1 phase at 1 uM after 24 hrs by propidium iodide staining based flow cytometric analysis (reference value: 52.65%); assay type: functional
[14] = target: [Pyruvate dehydrogenase (acetyl-transferring)] kinase isozyme 3, mitochondrial (Homo sapiens, UniProt Q15120); assay: Binding affinity to PDK3 (unknown origin) by isothermal titration calorimetry
Sequence of [Pyruvate dehydrogenase (acetyl-transferring)] kinase isozyme 3, mitochondrial (Q15120 whole entry): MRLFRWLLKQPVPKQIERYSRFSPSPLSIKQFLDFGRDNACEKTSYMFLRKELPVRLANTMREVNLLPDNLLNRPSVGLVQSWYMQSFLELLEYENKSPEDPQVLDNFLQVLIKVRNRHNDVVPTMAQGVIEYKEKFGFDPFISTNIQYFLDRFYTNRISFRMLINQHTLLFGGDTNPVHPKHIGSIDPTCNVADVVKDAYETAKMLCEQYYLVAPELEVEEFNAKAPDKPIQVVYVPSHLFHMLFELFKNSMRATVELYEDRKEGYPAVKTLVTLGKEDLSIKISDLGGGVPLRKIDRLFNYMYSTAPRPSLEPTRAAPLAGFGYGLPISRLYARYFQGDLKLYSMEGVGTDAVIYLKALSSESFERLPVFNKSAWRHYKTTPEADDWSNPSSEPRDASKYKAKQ
Procedure, shortened: (§2)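 Isothermal titration calorimetry at 25 °C. Compound dissolved in DMSO, diluted to 100 µM in buffer and placed in the titration syringe; 250 µL of PDK protein solution in the reaction cell. Titrant added in 2.5 µL increments per injection.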

A-375 [15] = assay: Induction of apoptosis in human A375 cells assessed as necrotic cells at 2.5 uM after 36 hrs by annexinV-FITC/propidium iodide staining based flow cytometric analysis (reference value: 1.63%); assay type: functional
[16] = target: [Pyruvate dehydrogenase (acetyl-transferring)] kinase isozyme 4, mitochondrial (Homo sapiens, UniProt Q16654); assay: Binding affinity to PDK4 (unknown origin) by isothermal titration calorimetry; procedure, shortened: as §2
Sequence of [Pyruvate dehydrogenase (acetyl-transferring)] kinase isozyme 4, mitochondrial (Q16654 whole entry): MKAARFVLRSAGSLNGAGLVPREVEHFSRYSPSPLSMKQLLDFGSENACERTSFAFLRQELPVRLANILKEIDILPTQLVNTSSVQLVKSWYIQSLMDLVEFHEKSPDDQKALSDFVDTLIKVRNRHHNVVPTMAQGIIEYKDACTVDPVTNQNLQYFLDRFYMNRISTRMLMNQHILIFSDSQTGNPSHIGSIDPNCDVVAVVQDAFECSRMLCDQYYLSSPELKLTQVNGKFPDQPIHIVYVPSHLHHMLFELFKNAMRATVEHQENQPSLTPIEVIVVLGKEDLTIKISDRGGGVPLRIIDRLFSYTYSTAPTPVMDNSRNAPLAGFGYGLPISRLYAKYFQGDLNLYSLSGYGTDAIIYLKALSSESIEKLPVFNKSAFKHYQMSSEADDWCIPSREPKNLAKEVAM

A-375 [17] = assay: Induction of apoptosis in human A375 cells assessed as viable cells at 5 uM after 24 hrs by annexinV-FITC/propidium iodide staining based flow cytometric analysis (Rvb= 97.94%); assay type: functional; conditions: read-out: Activity
A-375 [18] = assay: Inhibition of cell migration in human A375 cells at 0.5 to 2 uM after 24 hrs by wound healing assay; assay type: functional, cell-based; conditions: dose 0.5-2 µM
Procedure, shortened: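 A375 monolayer scratched and treated for 24 h, imaged at ×100. Closure ratio (%) = (start scratched area − after scratched area)/start scratched area, compared with control. P < 0.05 versus control considered significant.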

SH-SY5Y = assay: Antiproliferative activity against human SHSY-5Y cells assessed as growth inhibition after 72 hrs by MTT assay; assay type: functional, cell-based; conditions: Homo sapiens, SH-SY5Y, 72 h; read-out: IC50; procedure, shortened: as §1
A-375 [19] = assay: Induction of apoptosis in human A375 cells assessed as early apoptotic cells at 5 uM after 36 hrs by annexinV-FITC/propidium iodide staining based flow cytometric analysis (reference value: 3.2%); assay type: functional
A-375 [20] = assay: Inhibition of PDK in human A375 cells assessed as increase in oxygen consumption rate after 4 hrs by XFe cell Mito stress test assay; assay type: cell-based; conditions: dose 2.5-5 µM
Procedure, shortened: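 A375 cells attached, then given an extra 100 µL growth medium and incubated 24 h. Treated 4 h, then rinsed twice with pre-warmed XFe base medium. OCR measured as in a previous report.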

A-375 [21] = assay: Induction of apoptosis in human A375 cells assessed as viable cells at 5 uM after 36 hrs by annexinV-FITC/propidium iodide staining based flow cytometric analysis (reference value: 94.15%); assay type: functional; conditions: read-out: Activity

IC50 (A549): 3.2 µM
inhibition (Homo sapiens): 98.7%
Kd [14]: 7.8 µM
Kd [16]: 9.2 µM
IC50 (SH-SY5Y): 1700 nM
SMILES: CC(C)(CO)c1ccc(Nc2ccc(C(=O)C(Cl)Cl)cc2[N+](=O)[O-])cc1
Activity (A-375 [1]): 34.63%
inhibition of growth at 10 µM (MCF7): 95.3%
Activity (A-375 [2]): 22.3%
Activity (A-375 [3]): 4.21%
Activity (A-375 [4]): Active
Activity (A-375 [5]): 3.56%
Activity (A-375 [6]): 5.6%
Activity (A-375 [7]): 27.43%
Activity (A-375 [8]): 30.75%
Activity (A-375 [9]): 1.65%
Activity (A-375 [10]): 6.47%
viability at 5 µM (A-375 [11]): 82.8%
Activity (A-375 [12]): Active
Activity (A-375 [13]): 55.72%
Activity (A-375 [15]): 3.17%
viability at 5 µM (A-375 [17]): 70.9%
inhibition (A-375 [18]): Active
Activity (A-375 [19]): 6.52%
inhibition (A-375 [20]): Dose-dependent effect
viability at 5 µM (A-375 [21]): 44.5%
